Measurements reported in ChEMBL document CHEMBL4196071, “Discovery of tetrahydrocarbazoles with potent hypoglycemic and hypolipemic activities” (Eur J Med Chem, 2018).
Calls of active or inactive are those of the source. The rule behind the calls is not given here.

Columns and labels:
[1] = test system: Mus musculus; assay: Toxicity in db/db mouse assessed as increase in body weight at 30 mg/kg, po treated for 1 to 3 weeks measured at 3 hrs post last dose relative to control; type: organism-based; conditions: in vivo
[2] = test system: Mus musculus; assay: Hypoglycemic activity in db/db mouse assessed as decrease in blood glucose level at 30 mg/kg, po treated for 3 week measured at 3 hrs post last dose (reference value: 0.0 +/- 6.8%); type: functional; set-up: scale not given: the % may be the effect or the level left
[3] = test system: Mus musculus; assay: Hypolipemic activity in db/db mouse assessed as total plasma cholesterol level at 30 mg/kg, po treated for 3 consecutive weeks (reference value: 6.05 to 6.98 mM); type: functional
[4] = test system: Mus musculus; assay: Hypolipemic activity in db/db mouse assessed as plasma fasting triglyceride level at 30 mg/kg, po treated for 3 consecutive weeks (reference value: 0.70 to 0.97 mM); type: functional
[5] = test system: Mus musculus; assay: Hypoglycemic activity in db/db mouse assessed as decrease in blood glucose level at 30 mg/kg, po administered as single dose measured at 3 hrs post last dose (reference value: 0.0 +/- 4.1%); type: functional; set-up: scale not given: the % may be the effect or the level left
[6] = test system: Mus musculus; assay: Hypoglycemic activity in db/db mouse assessed as decrease in blood glucose level at 30 mg/kg, po treated for 1 week measured at 3 hrs post last dose (reference value: 0.0 +/- 8.6%); type: functional; set-up: scale not given: the % may be the effect or the level left
[7] = test system: Mus musculus; assay: Hypoglycemic activity in db/db mouse assessed as decrease in blood glucose level at 30 mg/kg, po treated for 2 week measured at 3 hrs post last dose (reference value: 0.0 +/- 4.0%); type: functional; set-up: scale not given: the % may be the effect or the level left
[8] = target: T1, AMP-activated protein kinase, AMPK (Homo sapiens) (UniProt P54646+O43741+P54619+Q9UGJ0+Q9Y478+Q13131+Q9UGI9); assay: Activation of AMPK in human HepG2 cells assessed as induction of glucose consumption at 10 uM treated over 24 hrs by glucose oxidase method relative to control; type: cell-based
In short: (§1)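 HepG2 cells kept in DMEM (25 mM D-glucose) with 10% serum at 37 °C, 5% CO2. At 80-90% confluence the medium was switched to serum-free RPMI-1640 with 11.1 mM glucose and 0.2% BSA. Compounds in DMSO (0.5% v/v vehicle control) were given for 24 h. Medium glucose was read by glucose oxidase; consumption = cell-free blank wells minus cell wells. Student's t test against control.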

[9] = target: T1, AMP-activated protein kinase, AMPK (Homo sapiens); assay: Activation of AMPK in human HepG2 cells assessed as induction of glucose consumption at 1 mM treated over 24 hrs by glucose oxidase method relative to control; type: cell-based; in short: as §1
[10] = target: T1, AMP-activated protein kinase, AMPK (Homo sapiens); assay: Activation of AMPK in human HepG2 cells assessed as induction of glucose consumption at 0.1 uM treated over 24 hrs by glucose oxidase method relative to control; type: cell-based; in short: as §1
[11] = target: T1, AMP-activated protein kinase, AMPK (Homo sapiens); assay: Activation of AMPK in human HepG2 cells assessed as induction of glucose consumption at 1 uM treated over 24 hrs by glucose oxidase method relative to control; type: cell-based; in short: as §1
[12] = target: T1, AMP-activated protein kinase, AMPK (Homo sapiens); assay: Activation of AMPK in human HepG2 cells assessed as induction of glucose consumption treated over 24 hrs by glucose oxidase method; type: cell-based; in short: as §1
[13] = test system: HepG2; assay: Induction of AMPKalpha phosphorylation at Thr172 residue in human HepG2 cells at 10 uM by Western blot analysis; type: cell-based
In short: (§2)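 HepG2 cells were treated at 10 μM and lysed in pH 7.5 Tris buffer containing NaF, β-glycerophosphate, EDTA/EGTA, Triton X-100 and protease inhibitors, then cleared at 10,000 × g for 30 min at 4 °C. Equal lysate volumes were run on 8% SDS-PAGE and transferred to PVDF. Blots were probed for p-AMPKα (Thr172) and p-ACC (Ser79) with HRP secondary antibodies.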

[14] = test system: HepG2; assay: Activation of AMPKalpha in human HepG2 cells assessed as ACC phosphorylation at Ser79 residue at 10 uM by Western blot analysis; type: cell-based; in short: as §2
[15] = test system: Rattus norvegicus; assay: Volume of distribution in Sprague-Dawley rat at 5 mg/kg, iv by LC/MS/MS analysis; type: ADME, organism-based; conditions: in vivo
In short: (§3)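 SD rats, three male and three female. Given iv at 5 mg/kg and intragastric at 20 mg/kg; the oral dose went by gavage in 20% 1,2-propanediol/80% water. Heparinized blood was sampled over 32 h post dose. Plasma was extracted with EtOAc and measured by LC/MS/MS. Non-compartmental analysis gave the PK parameters (n = 6).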

[16] = test system: Mus musculus; assay: Potency index, ratio of test compound to GY3 hypoglycemic activity in db/db mouse assessed as decrease in blood glucose level at 30 mg/kg, po treated for 3 week measured at 3 hrs post last dose; type: functional
[17] = AUC (0 to t) in Sprague-Dawley rat at 5 mg/kg, iv by LC/MS/MS analysis; type: ADME, organism-based; conditions: in vivo; in short: as §3
[18] = AUC (0 to infinity) in Sprague-Dawley rat at 20 mg/kg, ig by LC/MS/MS analysis; type: ADME, organism-based; set-up: dose 20 mg/kg, route intragastric, time infinity; conditions: in vivo, po; in short: as §3
[19] = AUC (0 to t) in Sprague-Dawley rat at 20 mg/kg, ig by LC/MS/MS analysis; type: ADME, organism-based; conditions: in vivo, po; in short: as §3
[20] = test system: Rattus norvegicus; assay: Half life in Sprague-Dawley rat at 5 mg/kg, iv by LC/MS/MS analysis; type: ADME, organism-based; conditions: in vivo; in short: as §3
[21] = test system: Rattus norvegicus; assay: Volume of distribution in Sprague-Dawley rat at 20 mg/kg, ig by LC/MS/MS analysis; type: ADME, organism-based; conditions: in vivo, po; in short: as §3
[22] = test system: Rattus norvegicus; assay: Clearance in Sprague-Dawley rat at 20 mg/kg, ig by LC/MS/MS analysis; type: ADME, organism-based; conditions: in vivo, po; in short: as §3
[23] = AUC (0 to infinity) in Sprague-Dawley rat at 5 mg/kg, iv by LC/MS/MS analysis; type: ADME, organism-based; set-up: dose 5 mg/kg, route intravenous, time infinity; conditions: in vivo; in short: as §3
[24] = Tmax in Sprague-Dawley rat at 20 mg/kg, ig by LC/MS/MS analysis; type: ADME, organism-based; conditions: in vivo, po; in short: as §3
[25] = Bioavailability in Sprague-Dawley rat at 20 mg/kg, ig by LC/MS/MS analysis; type: ADME, organism-based; conditions: in vivo, po; in short: as §3
[26] = test system: Rattus norvegicus; assay: Half life in Sprague-Dawley rat at 20 mg/kg, ig by LC/MS/MS analysis; type: ADME, organism-based; conditions: in vivo, po; in short: as §3
[27] = test system: Rattus norvegicus; assay: Clearance in Sprague-Dawley rat at 5 mg/kg, iv by LC/MS/MS analysis; type: ADME, organism-based; conditions: in vivo; in short: as §3
[28] = Cmax in Sprague-Dawley rat at 20 mg/kg, ig by LC/MS/MS analysis; type: ADME, organism-based; set-up: dose 20 mg/kg, route intragastric; conditions: in vivo, po; in short: as §3

Cc1c(CC(=O)O)c2cc(OCc3ccccc3)ccc2n1C(=O)c1ccc(Cl)cc1
Activity [1]: 8.5% | Activity [2]: 13.5% | Activity [3]: 7.78 mM | Activity [4]: 0.79 mM | Activity [5]: 32.9% | Activity [6]: 25.7% | Activity [7]: 30.3%

Cc1ccc(Cn2c3c(c4cc(OCc5ccccc5)ccc42)CC(C(=O)O)CC3)cc1 (centres undefined)
Activity [8]: 42.2%

CN(C)C(=N)NC(=N)N
Activity [9]: 60.4 to 63.7%

O=C(O)C1CCc2c(c3cc(OCc4ccc(F)cc4)ccc3n2C(=O)c2ccc(Cl)cc2)C1 (centres undefined)
Activity [10]: 0.11% | Activity [8]: 53.4 to 68.8% | Activity [11]: 20.1% | Activity [12]: Dose-dependent effect

O=C(O)C1CCc2c(c3cc(OCc4ccccc4)ccc3n2Cc2ccc(F)cc2)C1 (centres undefined)
Activity [8]: 34.3%

COc1ccc(S(=O)(=O)n2c3c(c4cc5c(cc42)OCO5)CC(C(=O)O)CC3)cc1 (centres undefined)
Activity [8]: 40.3%

O=C(O)C1CCc2[nH]c3ccc(OCc4ccccc4)cc3c2C1 (centres undefined)
Activity [13]: Active | Activity [10]: 29% | Activity [14]: Active | Activity [8]: 48.4 to 52.3% | Activity [11]: 37.2% | Activity [12]: Dose-dependent effect

O=C(O)C1CCc2c(c3cc4c(cc3n2C(=O)c2ccc(Cl)cc2)OCO4)C1 (centres undefined)
Activity [8]: 55.1%

O=C(O)C1CCc2c(c3cc(OCc4ccccc4)ccc3n2C(=O)c2ccc(Cl)cc2)C1 (stereo in doubt; 7a) [listing 1 of 2 here]
Activity [13]: Active | Activity [10]: 15.5% | Activity [14]: Active | Activity [8]: 72.9 to 82.5% | Activity [11]: 30.2% | Activity [12]: Dose-dependent effect

O=C(O)C1CCc2c(c3cc(OCc4ccccc4)ccc3n2Cc2ccccc2)C1 (centres undefined)
Activity [8]: 30.4%

O=C(O)C1CCc2c(c3cc(OCc4ccccc4)ccc3n2Cc2ccc(Cl)cc2)C1 (centres undefined)
Activity [8]: 32.7%

O=C(O)C1CCc2c(c3cc(OCc4ccccc4)ccc3n2C(=O)c2ccc(Cl)cc2)C1 (stereo in doubt; (+)-7a)
Activity [13]: Active | Activity [10]: 1.79% | Activity [14]: Active | Activity [8]: 55.3 to 60.6% | Activity [11]: 27.3% | Activity [12]: Dose-dependent effect

O=C(O)C1CCc2c(c3cc4c(cc3n2S(=O)(=O)c2ccc(Cl)cc2)OCO4)C1 (centres undefined)
Activity [8]: 47.5%

N#Cc1ccc(COc2ccc3c(c2)c2c(n3C(=O)c3ccc(Cl)cc3)CCC(C(=O)O)C2)cc1 (centres undefined)
Activity [13]: Active | Activity [10]: 9.65% | Activity [14]: Active | Activity [8]: 50.2 to 72.8% | Activity [11]: 26.8% | Activity [12]: Dose-dependent effect

O=C(O)C1CCc2c(c3cc(OCc4ccccc4)ccc3n2C(=O)c2ccc(F)cc2)C1 (centres undefined)
Activity [8]: 75.2%

O=C(O)C1CCc2c(c3cc(OCc4ccccc4)ccc3n2C(=O)c2ccc(Cl)cc2)C1 (single isomer, unassigned; (-))
Activity [13]: Active | Activity [10]: 12.9% | Activity [14]: Active | Activity [8]: 76.4 to 85.5% | Activity [11]: 35.6% | Activity [12]: Dose-dependent effect

O=C(O)C1CCc2c(c3cc(OCc4ccccc4)ccc3n2S(=O)(=O)c2ccc(Cl)cc2)C1 (centres undefined)
Activity [1]: 3.7% | Activity [2]: 14.3% | Activity [3]: 6.91 mM | Activity [4]: 0.99 mM | Activity [8]: 64.5% | Activity [5]: 15.5% | Activity [6]: 28.9% | Activity [7]: 16.3%

O=C(O)c1ccccc1-c1ccc(Cn2c3c(c4cc(OCc5ccccc5)ccc42)CC(C(=O)O)CC3)cc1 (centres undefined)
Activity [8]: 27.5%

Cc1nc(C)c(COc2ccc3c(c2)c2c(n3C(=O)c3ccc(Cl)cc3)CCC(C(=O)O)C2)nc1C (centres undefined)
Activity [13]: Active | Activity [14]: Active | Activity [8]: 47.5%

COc1ccc(S(=O)(=O)n2c3c(c4cc(OCc5ccccc5)ccc42)CC(C(=O)O)CC3)cc1 (centres undefined)
Activity [8]: 60.3%

COc1ccc2c(c1)c1c(n2C(=O)c2ccc(Cl)cc2)CCC(C(=O)O)C1 (centres undefined)
Activity [8]: 50.5%

O=C(O)C1CCc2c(c3cc(OCc4ccccn4)ccc3n2C(=O)c2ccc(Cl)cc2)C1 (centres undefined)
Activity [8]: 47.5%

CC(Oc1ccc2c(c1)c1c(n2C(=O)c2ccc(Cl)cc2)CCC(C(=O)O)C1)c1ccccc1 (centres undefined)
Activity [13]: Active | Activity [10]: 4.89% | Activity [14]: Active | Activity [8]: 62.1 to 68.7% | Activity [11]: 32.2% | Activity [12]: Dose-dependent effect

O=C(O)C1CCc2c(c3cc(OCc4ccccc4)ccc3n2C(=O)c2ccc(Cl)cc2)C1 (stereo in doubt; 7a) [listing 2 of 2 here]
Vd [15]: 2.7 L/kg | Ratio [16]: 2 | AUC(0-t) [17]: 39600 ng·h/mL | Activity [1]: 10.4% | AUC(0-inf) [18]: 48300 ng·h/mL | AUC(0-t) [19]: 32000 ng·h/mL | Activity [2]: 28% | Activity [3]: 6.93 mM | Activity [4]: 0.54 mM | t1/2 [20]: 7.2 h | Vd [21]: 9.98 L/kg | CL [22]: 7.5 mL/min/kg | AUC(0-inf) [23]: 71000 ng·h/mL | Tmax [24]: 7.83 h | bioavailability [25]: 20.2% | t1/2 [26]: 6.46 h | CL [27]: 1.2 mL/min/kg | Cmax [28]: 2320 ng/mL | Activity [5]: 30.6% | Activity [6]: 29.3% | Activity [7]: 19.6%

CCc1ccc(CCOc2ccc(CC3SC(=O)NC3=O)cc2)nc1 (centres undefined) [PIOGLITAZONE]
Activity [1]: 16.3% | Activity [2]: 37.4% | Activity [3]: 7.89 mM | Activity [4]: 0.51 mM | Activity [5]: 21.9% | Activity [6]: 37.1% | Activity [7]: 34.5%
